Screens as filed in PubChem.
SR-BI DiI inh: inhibitors of SR-BI mediated HDL lipid uptake, primary screen, ldlA[mSR-BI] cells, fluorescence, single point; inhibition, % at 12.5 µM; actives 0.96% (n = 320,000); ldlA[mSR-BI] CHO cells, DiI-HDL uptake fluorescence, 3 h; Scavenger receptor class B member 1 (Mus musculus), Q61009;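 active = mean replicate inhibition of at least 70% and a set share of replicates each scoring 70 or more; inconclusive = meets just one of the two criteria; inactive = fails both criteria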
Target sequence (Q61009 whole entry, looked up): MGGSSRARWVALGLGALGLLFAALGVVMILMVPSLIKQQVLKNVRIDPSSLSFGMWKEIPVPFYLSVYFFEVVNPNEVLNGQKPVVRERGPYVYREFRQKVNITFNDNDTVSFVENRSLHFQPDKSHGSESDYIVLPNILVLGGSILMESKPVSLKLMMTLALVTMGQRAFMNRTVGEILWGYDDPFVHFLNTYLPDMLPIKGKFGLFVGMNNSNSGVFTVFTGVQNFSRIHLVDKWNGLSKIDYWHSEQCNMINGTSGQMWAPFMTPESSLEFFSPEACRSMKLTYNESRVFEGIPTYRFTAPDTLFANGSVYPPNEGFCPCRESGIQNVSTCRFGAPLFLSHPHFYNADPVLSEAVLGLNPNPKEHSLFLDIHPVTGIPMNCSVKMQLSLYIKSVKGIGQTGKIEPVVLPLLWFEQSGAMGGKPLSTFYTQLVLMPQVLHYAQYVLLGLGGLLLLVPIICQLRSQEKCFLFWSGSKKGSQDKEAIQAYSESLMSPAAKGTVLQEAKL
MITF TRPM1 HTS: activators of MITF-driven TRPM1 promoter reporter, primary screen, cell-based, SK-MEL-5, luciferase, single point. AID 588334, 2011. SK-MEL-5 TRPM1-promoter luciferase, 24 h; % of positive control, neutral wells = 0. activation, % at 12.5 µM. actives 0.75% (n = 300,000);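 active = mean activation of at least 80% with every replicate also reaching 80%; inconclusive = mean reaches 80% but some replicate falls short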
SR-BI DiI-HDL act: activators of SR-BI mediated DiI-HDL uptake, primary screen, ldlA[mSR-BI] CHO cells, DiI fluorescence; 3 h; 100 = double the neutral-control signal; activation, % at 12.5 µM; actives 0.096% (n = 320,000); AID 504775, 2011;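 active = mean replicate activation of at least 60% and every replicate at or above 60%; inconclusive = mean or all-replicate condition met, but not both; inactive = mean below 60% and not all replicates reaching 60%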
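material = CHO ldlA[mSR-BI] cells | medium = Ham's F12 with 0.5% BSA, HEPES 25 mM, pH 7.4 | reagent = fluorescent DiI-HDL, 10 µg/mL final | compound dosing = single-point compound dose | incubation = 3 h, 37 °C | measured by = bottom-read fluorescence, 550/595 nm | measure = HDL uptake via cellular fluorescence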
HSF1 activator: HSF-1 activators, primary screen, NIH3T3-HGL cells, MG132 stress, luminescence, single point; NIH3T3-HGL HSF-1 luciferase reporter, 8 h; 100% = twice DMSO control signal; activation, % at 9 µM; actives 1.7% (n = 300,000);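 active = mean replicate activation of at least 50% with a set share of replicates each reaching 50%; inconclusive = only one of those two conditions met; inactive = mean below 50% and too few replicates reaching it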
Wnt act: Wnt/beta-catenin pathway activators, primary screen, cell-based, plate reader, single point; Wnt/beta-catenin reporter cell assay, activator; actives 1.2% (n = 300,000); activation, % at 9.35 µM; AID 743398, 2014; in the data active = activation above about 30%, passing the limit was not always enough; inconclusive = no clear call, values can overlap the other calls
A number is an active result; – = inactive; ? = inconclusive; · = no result shown. Only some compounds are listed: those with a hit (about 3.6% of all), similar ones and a draw of the others.

SMILES | SR-BI DiI inh | MITF TRPM1 HTS | SR-BI DiI-HDL act | HSF1 activator | Wnt act
Cc1ccc(C(=O)Nc2nc3ccc(S(C)(=O)=O)cc3s2)o1 | – | · | 95 | – | 53
O=C(N/N=C/c1ccccc1Cl)c1cccc(F)c1 | – | ? | – | 73 | 40
CC1CCCCN1C(=O)c1ccc(Br)o1 (configuration not stated) | – | – | – | – | –
CC(C)c1ccc(OCc2ccc(C(=O)N(C)C)o2)cc1 | – | 91 | – | – | 45
COC(=O)CCC(=O)Nc1nccs1 | – | – | – | – | –
Fc1cccc(/C=N/NC(=S)Nc2ccccc2Cl)c1 | – | – | – | 87 | ·
Cc1ccsc1C(=O)OCC(=O)c1ccc[nH]1 | – | 109 | – | · | 38
Nc1c(C(=O)Nc2ccc3c(c2)OCCO3)nnn1Cc1ccc(F)cc1 | – | 116.4 | – | – | –
COc1ccccc1OCc1nnc(SCCN2CCOCC2)o1 | – | – | – | 58.2 | ·
Cc1ccc(C(=O)/C=C/Nc2ccccc2C(N)=O)cc1 | – | – | – | – | 39
CS(=O)(=O)c1cccc(NC(=O)c2ccc(Cl)c(Cl)c2)c1 | 83.3 | – | – | – | –
COc1cccc(/C=N/NC(=O)c2ccoc2C)c1O | · | – | · | – | –
CCOC(=S)SCC(=O)Nc1nc(-c2ccccc2)cs1 | – | – | – | 67 | –
O=Nc1c(-c2ccccc2)[nH]n(-c2ccccc2)c1=O | – | – | – | 98 | –
c1ccc2sc(Sc3ncnc4sccc34)nc2c1 | – | – | – | 329 | –
CCc1nnc(NC(=O)C2Cc3ccccc3CN2S(=O)(=O)c2ccc(C)cc2)s1 (configuration not stated) | – | – | – | 57.5 | ·
O=C(N/N=C/c1cc([N+](=O)[O-])ccc1Cl)c1cc(-c2ccccc2)nc2ccccc12 | · | – | · | – | –
COC(=O)c1cnc(SCc2ccc(Cl)cc2)n1C | – | – | – | 69 | –
CC(=O)c1cccc(NC(=S)NC(=O)c2cccc(Cl)c2)c1 | – | – | – | 56.2 | ·
CC(=Nc1ccc(Cl)cc1N)c1c(O)cc(C)oc1=O | · | · | · | · | –
Cc1csc(NC(=O)c2nc3nccc(C)n3n2)n1 | – | – | – | – | ·
Cc1cc(O)c(NC(=O)c2cc([N+](=O)[O-])ccc2Cl)cc1C | – | – | – | 100 | –
CCOc1ncccc1C(=O)Nc1ccc2c(C)cc(=O)oc2c1 | – | – | – | – | –
CC(=O)N1c2ccc(S(=O)(=O)N3CCC(C(=O)NCc4ccc(N(C)C)cc4)CC3)cc2CC1C (configuration not stated) | – | – | – | – | –
N/C(=N\OC(=O)Cc1ccccc1)c1ccccn1 | – | – | – | – | ·
SMILES | SR-BI DiI inh | MITF TRPM1 HTS | SR-BI DiI-HDL act | HSF1 activator | Wnt act
COC(=O)Cc1csc(Nc2ccccc2Cl)n1 | – | 94 | – | – | –
CC(O)(c1ccc(F)c(F)c1)c1nc(-c2cccc3cccnc23)cs1 (configuration not stated) | · | · | · | · | –
COC(=O)C1=C(C)N(C)C(=NCC2CC2)NC1c1ccccc1 (configuration not stated) | · | · | · | · | –
Cc1cc(C)c(C(N)=O)c(Nc2cccc(Cl)c2)n1 | – | – | – | – | –
Cc1ccc(OCc2ccc(C(=O)N3CCCC3)o2)cc1C | – | – | – | 61 | –
CCCCNc1ccc2c(c1)OC[C@H](CC(C)C)NS2(=O)=O | · | · | · | · | –
CCOc1ccc(CCN2C(=O)C(=O)N([C@@H](Cc3ccccc3)CN3CCC[C@H]3CN3C(=O)C(=O)NC[C@@H]3Cc3ccccc3)C[C@@H]2CC(C)C)cc1 | · | · | · | · | –
CN(N=Cc1ccccc1O)C(=O)c1ccccc1N | · | · | · | · | –
COc1ccc(NC(=O)/C=C/c2ccccc2)cn1 | – | 122 | – | – | ·
CCOC(=O)C1(C)CCCN1C(=O)c1cc(F)ccc1C (configuration not stated) | · | · | · | · | –
O=C(c1cccs1)n1nc(-c2ccc(Cl)cc2)nc1NCc1ccco1 | – | · | – | – | 52
